Assay outcomes deposited in PubChem BioAssay by several laboratories.
Hits are enriched below; roughly 9.4% of the tested compounds scored in any of these assays.
T cruzi repl = blocks replication of Trypanosoma cruzi | inhibition, % (test concentration not listed) | 1.4% of 300,000 active | AID 1885 | T. cruzi beta-gal in NIH3T3, luminescence, 90 h;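 active = mean inhibition across valid replicates above about 55%, limit read from the data; inconclusive = mean below that limit but half or more replicates reach it; inactive = mean below it, under half of replicates reach it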;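 note: signal also drops with host cell toxicity which is not excluded here; 0% = plate median of DMSO wells and 100% = zero luminescence signal; higher percent means less beta-gal luminescence so fewer parasites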
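compound dosing = single 50 nL compound addition per well in DMSO | material = NIH/3T3 host cells with β-galactosidase reporter T. cruzi | input = 5,000 host fibroblasts per well | timing = ≥90 h infection period, 3 h prior cell attachment | read-out basis = percent inhibition of parasite-derived β-gal signal | detection = GalScreen β-gal luminescence, detergent lysis, 60 min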
CSC inhib = cancer stem cell inhibition; cancer stem cell-like cells viability, luminescence; inhibition, % at 7.5 µM; 1.1% of 300,000 active; in the data active = inhibition above about 75%; inconclusive = no clear call, values can overlap the other calls; tested in HMLE shEcad cells
Mdm2-MdmX inh = human Mdm2/MdmX binding inhibition; inhibition, % at 8 µM; 3% of 330,000 active; O15151+Q00987; SaOS-2 split-luciferase Mdm2/MdmX complementation, luminescence; AID 485346;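 active = inhibition of at least 50% at 8 µM in the primary screen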
Target sequence (O15151 whole entry, looked up): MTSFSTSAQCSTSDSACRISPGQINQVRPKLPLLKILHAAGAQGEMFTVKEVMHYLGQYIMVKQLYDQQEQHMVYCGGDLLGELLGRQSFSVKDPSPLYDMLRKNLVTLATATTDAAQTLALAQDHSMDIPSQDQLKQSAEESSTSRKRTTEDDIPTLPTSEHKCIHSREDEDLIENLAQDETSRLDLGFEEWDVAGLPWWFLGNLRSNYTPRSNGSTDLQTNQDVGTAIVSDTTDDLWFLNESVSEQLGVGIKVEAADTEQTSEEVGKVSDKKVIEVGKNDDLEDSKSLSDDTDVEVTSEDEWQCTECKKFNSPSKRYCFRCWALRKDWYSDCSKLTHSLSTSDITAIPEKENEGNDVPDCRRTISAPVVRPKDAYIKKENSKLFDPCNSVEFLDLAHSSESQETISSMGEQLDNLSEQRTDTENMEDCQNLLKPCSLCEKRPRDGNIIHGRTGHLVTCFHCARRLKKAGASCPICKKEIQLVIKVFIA
Target sequence (Q00987 whole entry, looked up): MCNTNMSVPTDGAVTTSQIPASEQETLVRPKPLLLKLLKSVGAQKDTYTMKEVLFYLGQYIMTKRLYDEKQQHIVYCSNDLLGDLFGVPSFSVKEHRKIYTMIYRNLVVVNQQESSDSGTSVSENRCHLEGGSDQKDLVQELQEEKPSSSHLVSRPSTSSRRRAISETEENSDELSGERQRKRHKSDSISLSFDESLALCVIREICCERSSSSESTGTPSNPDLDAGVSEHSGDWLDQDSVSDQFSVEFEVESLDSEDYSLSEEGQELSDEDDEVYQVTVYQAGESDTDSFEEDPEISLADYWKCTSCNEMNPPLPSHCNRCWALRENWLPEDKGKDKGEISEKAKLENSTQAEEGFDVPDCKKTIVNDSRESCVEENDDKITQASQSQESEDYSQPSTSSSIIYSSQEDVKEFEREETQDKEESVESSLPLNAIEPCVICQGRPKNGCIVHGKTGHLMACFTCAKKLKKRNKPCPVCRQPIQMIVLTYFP
SKKanGAS inh = inhibitors of SKKanGAS S. pyogenes growth in kanamycin (SK-promoter or general growth effect) | AID 1662 | BacTiter-Glo, 6 h | 1.3% of 300,000 active | inhibition, % at 7.5 µM;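 active = mean replicate score, as percent of positive control median, at least 50; inconclusive = mean below 50 but one replicate at or above 50; inactive = mean and every replicate below 50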;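 note: strain carries kanamycin resistance gene driven by streptokinase promoter and grows in 40 µg/ml kanamycin; loss of luminescence reflects streptokinase promoter inhibition or plain growth inhibition; 0% = median of DMSO wells and 100% = positive control at its reference dose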
Lmaj promast = reduces viability of Leishmania major promastigotes | resazurin fluorescence viability | inhibition, % at 10 µM | 9% of 200,000 active; in the data active = inhibition above about 50%;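 note: promastigotes grown with compound for 44 hours at 28 °C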
Beta apoptosis = beta cell apoptosis inhibition; 0.8% of 300,000 active; protection from apoptosis, % (test concentration not listed); INS-1E cytokine-induced death, ATP luminescence, 48 h; percent of positive-control rescue, neutral wells zero; AID 435005;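 active = Every replicate reaches about 75%, or at least half do and their mean reaches it too, limit read from the data; inconclusive = At least half of replicates reach the limit but their mean does not; inactive = Under half of replicates reach the limit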;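 note: 0% = cytokine-treated negative control wells and 100% = positive control rescue; higher means more ATP so stronger rescue from cytokine killing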
The depositor's hits bear a star; ? = inconclusive; / = no result shown; ! = not active in a repeat.

SMILES	T cruzi repl	CSC inhib	Mdm2-MdmX inh	SKKanGAS inh	Lmaj promast	Beta apoptosis
CC(CCc1ccccc1)NC(=O)COC(=O)c1ccc(NC(N)=O)cc1 (stereo not given)	-10	-2	-11	4	/	-3
Cc1cc(NCCCN2CCOCC2)n2nc(C)c(-c3ccccc3)c2n1	20	52	24	2	66*	-9
O=C(CN1CCN(c2ccc(Cl)cc2[N+](=O)[O-])CC1)N1CCOCC1	-21	-12	-28	1	/	-8
Cc1ccc(S(=O)(=O)c2ccccc2)cc1S	62*	11	-1	2	1	-9
c1ccc2c(c1)[nH]c1c(NCC3CCCO3)ncnc12 (stereo not given)	19	-8	20	1	86*	8
Cc1ccccc1OCC(O)Cn1c(=N)n(CCN2CCOCC2)c2ccccc21 (stereo not given)	-12	12	25	-4	51*!	-2
O=C(CN1CCN(Cc2ccc3c(c2)OCO3)CC1)Nc1ccc(F)cc1	15	-1	12	-7	97*	-5
Fc1ccccc1N1CCN(c2nc(-c3cccs3)nc3ccccc23)CC1	21	38	4	1	26	11
CC(NC(=O)c1ccc(C(=O)c2ccccc2)cc1)c1ccc(S(N)(=O)=O)cc1 (stereo not given)	/	/	29	/	/	/
COc1ccc(S(=O)(=O)Nc2nc3ccccc3nc2Nc2cccc(C(=O)O)c2)cc1	-10	1	2	9	/	-5
COc1ccc(-c2nn(-c3ccccc3)cc2/C=N/Nc2ccc3ccccc3n2)cc1OC	47	5	21	19	51*	86*
Nc1ccc(S(=O)(=O)c2cccc(N)c2)cc1	-2	-4	31	3	-8	-4
Oc1ccc(/C=N/Nc2cc(N3CCOCC3)nc(N3CCOCC3)n2)cc1	46	20	25	6	-10	-1
CCOC(=O)N1CCN(C(=O)CSCC(=O)Nc2nc(-c3cccs3)cs2)CC1	-3	3	-3	0	79*	-9
COc1cccc(/C=C2\SC(=O)N(CCC(=O)NCCCn3ccnc3)C2=O)c1	-2	15	-18	-1	/	33
Cc1ccc(Cn2c(Cc3ccccc3)nc3ccccc32)cc1	13	-10	-2	69*	13	1
COCCNc1oc(-c2ccccc2Cl)nc1S(=O)(=O)c1ccc(C)cc1	/	3	8	/	/	0
O=C(O)C1C2CCC(CC2)C1C(=O)N1CCN(Cc2ccc(F)cc2)CC1 (stereo not given)	4	-5	13	2	/	0
Cc1cccc(C(=O)NC(=S)Nc2ccc(S(=O)(=O)N3CCN(C)CC3)cc2)c1	-6	-3	-8	-3	38	1
Cc1ccccc1-c1nc2cc(N)ccc2o1	-11	5	-75	-10	6	-4
CO[C@H]1C=CO[C@@]2(C)Oc3c(C)c(O)c4c(O)c(c5c(c4c3C2=O)NC2(CCN(CC(C)C)CC2)N=5)=NC(=O)C(C)=CC=C[C@H](C)[C@H](O)[C@@H](C)[C@@H](O)[C@@H](C)[C@H](OC(C)=O)[C@@H]1C	22	10	/	106*	/	4
Nc1nn2cc(-c3ccccc3)nc2c2ccccc12	37	15	-227	2	87*	6
Cc1nc2sc3c(c2c(=O)[nH]1)CCCCC3	1	-6	9	-1	/	0
OCC1(Cc2cccc(Cl)c2)CCCN(Cc2ccc(F)c(F)c2)C1 (stereo not given)	23	47	-8	29	/	-9
COc1cccc(-c2nc(N3CCC(C)CC3)c3ccccc3n2)c1O	44	-3	24	24	30	12
SMILES	T cruzi repl	CSC inhib	Mdm2-MdmX inh	SKKanGAS inh	Lmaj promast	Beta apoptosis
CCOc1ccc2[nH]c(=O)c(CN(Cc3cccs3)Cc3nnnn3C(C)(C)C)cc2c1	44	38	42	8	73*	14
O=C(Nc1ccc(Cl)c(Cl)c1)C1=Cc2ccccc2OC1	17	50	-47	75*	2	-4
Cc1cc(NC(=O)C(C)Oc2ccc(Cl)cc2Cl)no1 (stereo not given)	-8	-12	24	/	/	-4
COc1ccc(S(=O)(=O)NC(C)C(=O)NCCN2CCOCC2)cc1Cl (stereo not given)	4	/	-3	1	/	-4
CCCn1c(=N)n(CCOc2ccc(OC)cc2)c2ccccc21	10	-11	27	-1	94*	16
Cc1ccc(C(=O)NCCCn2ccnc2)cc1C	-12	-10	-8	1	/	-7
CCCCNc1nc2ccccc2[nH]1	27	-10	-17	1	25	-1
Cc1ccc2nc(-c3ccccn3)cc(C(=O)NCCc3ccc(F)cc3)c2c1	10	6	9	0	/	-6
O=C(CSc1ccc2ccccc2c1)N1CCN(c2ccc(O)cc2)CC1	0	91*	7	7	/	3
CCS(=O)(=O)N1CCN(c2ccc([N+](=O)[O-])c(NCc3cccnc3)c2)CC1	1	-11	10	-1	3	4
COc1ccc(-c2csc(Nc3ccc(S(=O)(=O)Nc4cc(C)on4)cc3)n2)cc1C	-1	17	9	68*	2	/
Cc1cccc(C(=O)NC(=S)Nc2ccc(S(=O)(=O)N(C)c3ccccc3)cc2)c1	4	22	30	3	100*	8
O=C(N/N=C/c1cc([N+](=O)[O-])ccc1N1CCCCCC1)c1ccccn1	1	/	-43	5	60*	11
CC(=O)c1ccccc1NC(=O)c1ccc(OCc2c(C)noc2C)cc1	/	4	20	/	/	-7
O=C(Nc1ccc(N2CCCC2)cc1)c1ccccc1F	14	-6	-105	3	100*	4
O=C(NCCSCc1ccc(Cl)cc1)c1cccs1	-1	1	-5	-8	/	-4
O=C(CN1CCN(CCN2C(=O)c3cccc4cccc(c34)C2=O)CC1)c1ccc(Cl)cc1	/	/	/	/	87*	/
Cc1ccc(/C=N/Nc2ccc3ccccc3n2)o1	/	-9	-72	/	63*	57
Cc1ccc(NCC(=O)N/N=C/c2cc3ccccc3nc2Cl)cc1	-13	-12	11	3	84*	6
CCN(CC)c1ccc2cc(-c3nnc(-c4ccncc4)o3)c(=O)oc2c1	/	/	/	/	68*	/
CCn1c(NCc2ccc3c(c2)OCO3)nc2ccccc21	13	9	4	0	78*	-1
CC(C)OC(=O)c1cccnc1N1CCN(c2cccc(Cl)c2)CC1	20	10	15	60*	11	4
C=CCN(CC=C)CC(O)CN(c1cc([N+](=O)[O-])ccc1OC)S(=O)(=O)c1ccccc1 (stereo not given)	-2	-4	-9	4	64*	1
Cc1nc([N+](=O)[O-])c(C(=O)OCc2ccccc2Br)n1C	2	-10	7	-2	6	7
Cc1ccc([N+](=O)[O-])c(OCCN2CCC(Cc3ccccc3)CC2)c1	41	50	32	0	94*	4
